# From ChEMBL document CHEMBL4396914, “Discovery of new azoles with potent activity against Candida spp. and Candida albicans biofilms through virtual screening” (Eur J Med Chem, 2019)
# What was measured:
# U-937 = assay: Cytotoxicity against human U937 cells assessed as cell viability at 0.125 to 32 ug/ml incubated for 24 to 48 hrs by MTT assay; format: cell-based
# How it was run: (§1)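 MTT assay on U937 monocytic cells, 4×10³ cells/well, in RPMI-1640 with 10% FBS. Eight concentrations, 0.125-32 µg/ml, DMSO ≤0.32% v/v, each in triplicate. Exposure 24 or 48 h at 37 °C, 5% CO₂, then MTT for 4 h. Formazan dissolved in SDS/DMF, absorbance read at 570 nm. Viability calculated relative to untreated cells.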
# Candida tropicalis = assay: Antifungal activity against azole-resistant Candida tropicalis assessed as reduction in fungal growth incubated for 48 hrs by broth microdilution method; format: functional
# How it was run: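 CLSI broth microdilution in RPMI 1640 (glutamine, no bicarbonate) buffered to pH 7.0 with MOPS. Azole-resistant clinical C. tropicalis isolate, stored at -80 °C in glycerol, subcultured twice on Sabouraud dextrose agar. Inoculum from 24-h subcultures, final 0.5 to 2.5×10^3 cfu/ml. Compounds in DMSO, twofold final 1024–0.125 µg/ml. Incubated 35 °C, 48 h. MIC = lowest concentration fully inhibiting visible growth.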
# Candida parapsilosis = assay: Antifungal activity against azole-susceptible Candida parapsilosis ATCC 90018 assessed as reduction in fungal growth incubated for 48 hrs by broth microdilution method; format: functional; details: Lodderomyces parapsilosis, ATCC 90018, 48 h
# How it was run: (§2)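 CLSI broth microdilution in RPMI 1640 with MOPS at pH 7.0. Inoculum taken from 24-h Sabouraud subcultures, final 0.5-2.5×10^3 cfu/ml. Compounds in DMSO, twofold series 1024-0.125 µg/ml final. Incubated 48 h at 35 °C. MIC is the lowest concentration giving complete inhibition of visible growth. Fluconazole served as the reference.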
# Pichia kudriavzevii = assay: Antifungal activity against azole-susceptible Candida krusei ATCC 6258 assessed as reduction in fungal growth incubated for 48 hrs by broth microdilution method; format: functional; details: ATCC 6258, 48 h; how it was run: as §2
# Candida albicans [1] = assay: Disruption of Candida albicans SC5314 pre-formed mature biofilm assessed as reduction in biofilm biomass incubated for 24 hrs by spectrophotometry; format: functional
# How it was run: (§3)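 C. albicans SC5314 biofilms grown on a 96-peg lid (Calgary device, MBEC protocol) from 10^6 cfu/ml inoculum for 24 h at 37 °C. Pegs rinsed in 0.9% saline, then challenged 24 h at 35 °C with twofold dilutions, 512-0.5 µg/ml. MBIC: no well turbidity by visual inspection. MBEC: pegs sonicated into RPMI/2% glucose, regrowth overnight, OD 550 nm plus visual turbidity.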
# Candida albicans [2] = assay: Antifungal activity against azole-susceptible Candida albicans ATCC 90028 assessed as reduction in fungal growth incubated for 48 hrs by broth microdilution method; format: functional; details: ATCC 90028, 48 h; how it was run: as §2
# Candida albicans [3] = assay: Antibiofilm activity against Candida albicans SC5314 assessed as inhibition of biofilm formation by turbidity based visual inspection method; format: functional; how it was run: as §3
# [4] = Cytotoxicity against human U937 cells assessed as cell viability at >= 8 ug/ml incubated for 24 to 48 hrs by MTT assay; format: cell-based, U-937; details: read-out: Activity; how it was run: as §1
# Candida albicans [5] = assay: Antifungal activity against Candida albicans by broth dilution assay; format: functional; how it was run: as §2
Structure (SMILES),Activity (U-937),MIC (Candida tropicalis),MIC (Candida parapsilosis),MIC (Pichia kudriavzevii),MBEC (Candida albicans [1]),MIC (Candida albicans [2]),MBIC (Candida albicans [3]),viability [4],MIC (Candida albicans [5])
Cl.O=C(OC(Cn1ccnc1)c1ccc(Cl)cc1Cl)c1cc2ccccc2[nH]1 (racemic),Non-Toxic,1 µg/mL,0.25 µg/mL,0.5 µg/mL,128 µg/mL,0.125 µg/mL,2 µg/mL,–,–
CC(C)c1ccc(C(=O)OC(Cn2ccnc2)c2ccc(Cl)cc2Cl)cc1.Cl (racemic),–,–,128 µg/mL,128 µg/mL,–,256 µg/mL,–,–,–
C[C@@H]1[C@H](O)[C@@H](C)/C=C/C=C/C=C/C=C/C=C/C=C/C=C/[C@H](O[C@@H]2O[C@H](C)[C@@H](O)[C@H](N)[C@@H]2O)C[C@@H]2O[C@](O)(C[C@@H](O)C[C@@H](O)[C@H](O)CC[C@@H](O)C[C@@H](O)CC(=O)O[C@H]1C)C[C@H](O)[C@H]2C(=O)O [AMPHOTERICIN B],–,–,–,–,256 µg/mL,–,4 µg/mL,–,–
OC(Cn1cncn1)(Cn1cncn1)c1ccc(F)cc1F [FLUCONAZOLE],–,512 µg/mL,0.5 µg/mL,32 µg/mL,–,0.5 µg/mL,–,–,–
Cl.O=C(O/N=C(\Cn1ccnc1)c1ccc(Cl)cc1Cl)c1cc2ccccc2[nH]1,–,256 µg/mL,128 µg/mL,256 µg/mL,–,128 µg/mL,–,–,–
Cl.O=C(OC(Cn1ccnc1)c1ccc(Cl)cc1Cl)c1ccc(-c2ccccc2)cc1 (racemic),–,512 µg/mL,0.25 µg/mL,1 µg/mL,256 µg/mL,0.25 µg/mL,2 µg/mL,< 80%,–
COc1ccc(C(=O)OC(Cn2ccnc2)c2ccc(Cl)cc2Cl)cc1.Cl (racemic),–,4 µg/mL,1 µg/mL,16 µg/mL,256 µg/mL,2 µg/mL,1 µg/mL,–,–
O=C(/C=C/c1ccccc1)O/N=C(\Cn1ccnc1)c1ccc(Cl)cc1Cl,–,64 µg/mL,2 µg/mL,4 µg/mL,512 µg/mL,2 µg/mL,128 µg/mL,–,–
Cl.O=C(O/N=C(\Cn1ccnc1)c1ccc(Cl)cc1Cl)c1ccc2ccccc2n1,–,–,256 µg/mL,256 µg/mL,–,128 µg/mL,–,–,–
O=C(O/N=C(\Cn1ccnc1)c1ccc(Cl)cc1Cl)C1CCCCC1,–,–,64 µg/mL,64 µg/mL,–,64 µg/mL,–,–,–
CCc1ccc(C(=O)O/N=C(\Cn2ccnc2)c2ccc(Cl)cc2Cl)cc1.Cl,–,8 µg/mL,128 µg/mL,256 µg/mL,–,128 µg/mL,–,–,–
Cl.O=C(CCCc1ccccc1)OC(Cn1ccnc1)c1ccc(Cl)cc1Cl (racemic),–,32 µg/mL,2 µg/mL,8 µg/mL,64 µg/mL,2 µg/mL,0.5 µg/mL,–,–
CSc1ccc(C(=O)O/N=C(\Cn2ccnc2)c2ccc(Cl)cc2Cl)cc1.Cl,–,16 µg/mL,2 µg/mL,64 µg/mL,256 µg/mL,2 µg/mL,2 µg/mL,–,–
Cl.O=C(OC(Cn1ccnc1)c1ccc(Cl)cc1Cl)c1ccc(C(F)(F)F)cc1 (racemic),–,–,256 µg/mL,256 µg/mL,–,256 µg/mL,–,–,–
CCc1ccc(C(=O)OC(Cn2ccnc2)c2ccc(Cl)cc2Cl)cc1.Cl (racemic),–,–,256 µg/mL,256 µg/mL,–,256 µg/mL,–,–,–
CC(C)(C)OC(=O)NCCCC(=O)OC(Cn1ccnc1)c1ccc(Cl)cc1Cl.Cl (racemic),–,–,16 µg/mL,128 µg/mL,–,8 µg/mL,–,–,–
Cl.O=C(O/N=C(\Cn1ccnc1)c1ccc(Cl)cc1Cl)c1ccc([N+](=O)[O-])cc1,–,–,16 µg/mL,64 µg/mL,–,64 µg/mL,–,–,–
Cl.O=C(OC(Cn1ccnc1)c1ccc(Cl)cc1Cl)c1ccc(N2CCOCC2)cc1 (racemic),–,–,32 µg/mL,256 µg/mL,–,16 µg/mL,–,–,–
COc1ccc(C(=O)O/N=C(\Cn2ccnc2)c2ccc(Cl)cc2Cl)cc1,Non-Toxic,64 µg/mL,1 µg/mL,1 µg/mL,512 µg/mL,0.5 µg/mL,2 µg/mL,–,–
Cl.O=C(O/N=C(\Cn1ccnc1)c1ccc(Cl)cc1Cl)c1ccc(-c2ccc(-c3ccccc3)cc2)cc1,–,–,128 µg/mL,256 µg/mL,–,128 µg/mL,–,–,–
Cl.O=C(OC(Cn1ccnc1)c1ccc(Cl)cc1Cl)C1CCCCC1 (racemic),–,16 µg/mL,4 µg/mL,32 µg/mL,–,8 µg/mL,–,–,–
O=C(O/N=C(\Cn1ccnc1)c1ccc(Cl)cc1Cl)c1ccc(-c2ccccc2)cc1,Non-Toxic,256 µg/mL,1 µg/mL,1 µg/mL,256 µg/mL,1 µg/mL,16 µg/mL,–,–

Structure (SMILES),Activity (U-937),MIC (Candida tropicalis),MIC (Candida parapsilosis),MIC (Pichia kudriavzevii),MBEC (Candida albicans [1]),MIC (Candida albicans [2]),MBIC (Candida albicans [3]),viability [4],MIC (Candida albicans [5])
CSc1ccc(C(=O)OC(Cn2ccnc2)c2ccc(Cl)cc2Cl)cc1.Cl (racemic),–,–,16 µg/mL,28 µg/mL,–,8 µg/mL,–,–,–
Cl.O=C(OC(Cn1ccnc1)c1ccc(Cl)cc1Cl)c1ccc(Cl)cc1Cl (racemic),–,–,128 µg/mL,256 µg/mL,–,128 µg/mL,–,–,300 µg/mL
Cl.O=C(O/N=C(\Cn1ccnc1)c1ccc(Cl)cc1Cl)c1ccc(Cl)cc1,–,–,32 µg/mL,64 µg/mL,–,32 µg/mL,–,–,–
Cl.O=C(OC(Cn1ccnc1)c1ccc(Cl)cc1Cl)c1ccc([N+](=O)[O-])cc1 (racemic),–,8 µg/mL,4 µg/mL,32 µg/mL,–,8 µg/mL,–,–,> 300 µg/mL
O=C(Cn1ccnc1)c1ccc(Cl)cc1Cl,–,–,32 µg/mL,256 µg/mL,–,128 µg/mL,–,–,–
Cl.O=C(OC(Cn1ccnc1)c1ccc(Cl)cc1Cl)c1ccc2ccccc2c1 (racemic),Non-Toxic,1 µg/mL,1 µg/mL,2 µg/mL,256 µg/mL,1 µg/mL,0.5 µg/mL,–,–
CC(C)(C)c1ccc(C(=O)O/N=C(\Cn2ccnc2)c2ccc(Cl)cc2Cl)cc1,–,64 µg/mL,4 µg/mL,4 µg/mL,256 µg/mL,4 µg/mL,128 µg/mL,–,–
Cl.O=C(OC(Cn1ccnc1)c1ccc(Cl)cc1Cl)C1CCCC1 (racemic),–,8 µg/mL,2 µg/mL,16 µg/mL,>1024 µg/mL,1 µg/mL,32 µg/mL,–,–
O/N=C(\Cn1ccnc1)c1ccc(Cl)cc1Cl,–,–,32 µg/mL,256 µg/mL,–,32 µg/mL,–,–,–
CC(C)c1ccc(C(=O)O/N=C(\Cn2ccnc2)c2ccc(Cl)cc2Cl)cc1.Cl,–,–,16 µg/mL,32 µg/mL,–,16 µg/mL,–,–,–
Cl.O=C(O/N=C(\Cn1ccnc1)c1ccc(Cl)cc1Cl)c1ccc2ccccc2c1,–,–,256 µg/mL,256 µg/mL,–,256 µg/mL,–,–,–
Cl.O=C(CCC(=O)c1ccccc1)OC(Cn1ccnc1)c1ccc(Cl)cc1Cl (racemic),–,–,8 µg/mL,32 µg/mL,–,16 µg/mL,–,–,–
N#Cc1ccc(C(=O)O/N=C(\Cn2ccnc2)c2ccc(Cl)cc2Cl)cc1,–,–,64 µg/mL,64 µg/mL,–,128 µg/mL,–,–,–
CC(C)(C)c1ccc(C(=O)OC(Cn2ccnc2)c2ccc(Cl)cc2Cl)cc1.Cl (racemic),–,–,128 µg/mL,256 µg/mL,–,128 µg/mL,–,–,10 µg/mL
Cl.O=C(O/N=C(\Cn1ccnc1)c1ccc(Cl)cc1Cl)c1ccc(Cl)cc1Cl,–,–,64 µg/mL,64 µg/mL,–,64 µg/mL,–,–,–
O=C(O/N=C(\Cn1ccnc1)c1ccc(Cl)cc1Cl)c1ccccc1,–,–,32 µg/mL,32 µg/mL,–,32 µg/mL,–,–,–
OC(Cn1ccnc1)c1ccc(Cl)cc1Cl (stereo not given),–,256 µg/mL,4 µg/mL,128 µg/mL,–,8 µg/mL,–,–,–
O=C(OC(Cn1ccnc1)c1ccc(Cl)cc1Cl)c1ccc(-c2ccc(-c3ccccc3)cc2)cc1 (racemic),–,–,256 µg/mL,256 µg/mL,–,256 µg/mL,–,–,–
Cc1ccc(C(=O)O/N=C(\Cn2ccnc2)c2ccc(Cl)cc2Cl)cc1,–,–,256 µg/mL,256 µg/mL,–,128 µg/mL,–,–,–
Cl.O=C(/C=C/c1ccccc1)OC(Cn1ccnc1)c1ccc(Cl)cc1Cl (racemic),Non-Toxic,4 µg/mL,1 µg/mL,1 µg/mL,64 µg/mL,0.5 µg/mL,0.5 µg/mL,–,–
Cl.N#Cc1ccc(C(=O)OC(Cn2ccnc2)c2ccc(Cl)cc2Cl)cc1 (racemic),–,16 µg/mL,4 µg/mL,64 µg/mL,–,8 µg/mL,–,–,–
